Sampled rows, rich in hits. Any-hit rate of the full collection: about 5.3%.
Beta cell apopt = beta cell apoptosis inhibition; protection from apoptosis, % (concentration not given with the values); INS-1E cytokine-induced death, ATP luminescence, 48 h; percent of positive-control rescue, neutral wells zero; hit rate 0.8% among 300,000;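 active means Every replicate reaches about 75%, or at least half do and their mean reaches it too, limit read from the data; inconclusive means At least half of replicates reach the limit but their mean does not; inactive means Under half of replicates reach the limit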;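 further: 0% = cytokine-treated negative control wells and 100% = positive control rescue; higher means more ATP so stronger rescue from cytokine killing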
CSC inhib = cancer stem cell inhibition. cancer stem cell-like cells viability, luminescence. inhibition, % at 7.5 µM. hit rate 1.1% among 300,000. AID 2717; in the data active means inhibition above about 75%; inconclusive means no clear call, values can overlap the other calls; tested in HMLE shEcad cells
Mdm2 MdmX PPI = human Mdm2/MdmX binding inhibition. O15151+Q00987. SaOS-2 split-luciferase Mdm2/MdmX complementation, luminescence. inhibition, % at 8 µM. hit rate 3% among 330,000;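 active means inhibition of at least 50% at 8 µM in the primary screen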
Target sequence (O15151 whole entry, looked up): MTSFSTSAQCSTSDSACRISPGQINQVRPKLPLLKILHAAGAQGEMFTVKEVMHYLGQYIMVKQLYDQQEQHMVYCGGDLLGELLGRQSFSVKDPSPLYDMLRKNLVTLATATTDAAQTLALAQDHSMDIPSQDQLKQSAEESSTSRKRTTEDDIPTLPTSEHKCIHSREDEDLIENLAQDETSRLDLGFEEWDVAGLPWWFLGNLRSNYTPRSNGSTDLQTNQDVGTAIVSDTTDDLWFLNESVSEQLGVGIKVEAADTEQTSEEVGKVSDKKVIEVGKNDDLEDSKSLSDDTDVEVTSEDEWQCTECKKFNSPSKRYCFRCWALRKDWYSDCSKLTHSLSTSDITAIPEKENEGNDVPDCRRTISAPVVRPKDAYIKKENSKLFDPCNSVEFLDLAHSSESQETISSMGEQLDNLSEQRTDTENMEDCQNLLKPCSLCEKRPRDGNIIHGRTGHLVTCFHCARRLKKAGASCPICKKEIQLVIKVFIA
Target sequence (Q00987 whole entry, looked up): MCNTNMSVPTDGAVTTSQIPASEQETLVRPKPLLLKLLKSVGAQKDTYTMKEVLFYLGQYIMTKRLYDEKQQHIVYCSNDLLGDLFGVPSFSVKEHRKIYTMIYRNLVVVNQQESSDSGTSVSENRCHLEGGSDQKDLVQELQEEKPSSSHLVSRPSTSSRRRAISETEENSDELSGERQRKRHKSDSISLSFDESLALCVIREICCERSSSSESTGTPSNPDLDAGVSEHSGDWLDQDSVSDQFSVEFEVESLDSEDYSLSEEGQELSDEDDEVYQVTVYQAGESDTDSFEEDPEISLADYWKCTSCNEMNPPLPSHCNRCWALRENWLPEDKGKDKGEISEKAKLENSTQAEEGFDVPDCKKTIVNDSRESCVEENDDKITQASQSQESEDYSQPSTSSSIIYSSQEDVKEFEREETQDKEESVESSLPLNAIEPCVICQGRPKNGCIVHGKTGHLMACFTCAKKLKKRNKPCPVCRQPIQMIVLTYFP
NLRP3 yeast inh = blocks the NALP3 inflammasome reconstituted in yeast; inhibition, % at 10 µM; Yeast reconstituted NLRP3/ASC/caspase-1, beta-gal luminescence, 24 h; hit rate 0.39% among 330,000;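 active means inhibition of 50% or more; inactive means inhibition below 50%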;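 further: plate controls were induced DMSO wells for no effect and uninduced yeast grown without galactose for full effect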
Calb FLC = C. albicans growth modulation with fluconazole. C. albicans CaCi-2 (fluconazole-resistant clinical isolate) + fluconazole, Alamar Blue growth, 48 h. growth inhibition, % (concentration not given with the values). hit rate 0.57% among 300,000. AID 1979;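 active means growth inhibition above about 58% in most replicates, limit read from the data, passing the limit was not always enough; inconclusive means exactly half the replicates above a set limit; inactive means most replicates below a set limit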;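 further: all wells also contain fluconazole at 8 µg/ml as a sub-toxic cotreatment; 0% = median of DMSO wells and 100% = median of geldanamycin control wells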
T cruzi inh = blocks replication of Trypanosoma cruzi; T. cruzi beta-gal in NIH3T3, luminescence, 90 h; inhibition, % (test concentration not listed); hit rate 1.4% among 300,000; AID 1885;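 active means mean inhibition across valid replicates above about 55%, limit read from the data; inconclusive means mean below that limit but half or more replicates reach it; inactive means mean below it, under half of replicates reach it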;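 further: signal also drops with host cell toxicity which is not excluded here; 0% = plate median of DMSO wells and 100% = zero luminescence signal; higher percent means less beta-gal luminescence so fewer parasites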
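Assay system: NIH/3T3 host cells with β-galactosidase reporter T. cruzi; input: 5,000 host fibroblasts per well; compound: single 50 nL compound addition per well in DMSO; timing: ≥90 h infection period, 3 h prior cell attachment; measured by: GalScreen β-gal luminescence, detergent lysis, 60 min; evaluation: percent inhibition of parasite-derived β-gal signal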
Mdm2 MdmX conf = confirmation of human Mdm2/MdmX interaction inhibitors; hit rate 55% among 10,000; AID 489028; shares compounds with Mdm2 MdmX PPI; Mdm2-MdmX binding, luminescent assay; inhibition, % at 8 µM; in the data active means inhibition above about 40%
Full FLuc ctr = full-length luciferase inhibition in Mdm2/MdmX counter-screen; hit rate 77% among 6,200; SaOS-2 full-length luciferase counterscreen, luminescence; inhibition, % at 8 µM; shares compounds with Mdm2 MdmX PPI; AID 504607;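 active means mean inhibition at 8 µM reaching about 37%, which flags the compound as non-specific, limit read from the data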;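 further: p53-null SaOS-2 cells with luciferase driven by a doxycycline-inducible promoter; compound on cells about two nights before reading with doxycycline added after day one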
Starred values were filed as active, the others as inactive; ? = inconclusive; · = no result given.

SMILES | Beta cell apopt | CSC inhib | Mdm2 MdmX PPI | NLRP3 yeast inh | Calb FLC | T cruzi inh | Mdm2 MdmX conf | Full FLuc ctr
O=C(Nc1scc(-c2ccccc2)c1C(=O)O)c1ccccc1F | -4.8 | 7.3 | 12.7 | 28.9 | 9.1 | 5.9 | · | ·
Cc1onc(-c2ccccc2Cl)c1C(=O)O/N=C(\N)c1ccc([N+](=O)[O-])o1 | 68.4 | 3.0 | 60.4* | 13.5 | -2.9 | 35.1 | 39.5 | 70.5*
CN(C)S(=O)(=O)c1cccc(NC(=O)CSc2nc3c(cc2C#N)C(=O)CC(C)(C)C3)c1 | -9.1 | ? | 57.2* | 17.4 | 49.9 | -2.4 | 51.2* | 51.5*
COc1ccc(CCNc2c3ccccc3nc3ccccc23)cc1OC | 76.8* | 12.6 | 50.5* | 4.6 | -13.9 | 26.8 | 26.4 | ·
O=C(c1ccc([N+](=O)[O-])s1)N1CCc2ccccc21 | -11.6 | · | 10.4 | 13.1 | -15.7 | 36.5 | · | ·
COC(=O)C1=C(C(=O)OC)[C@@H]2N(Cc3ccccc3)c3ccccc3[C@@]23C[C@@H](C(=O)OC)N(C(=O)COCc2ccccc2)C3=N1 | -8.3 | 2.7 | 62.9* | 5.3 | 6.3 | -10.1 | 21.0 | ·
Cn1nc(Cc2cccc3ccccc23)c(C#N)c1N | -6.6 | -0.5 | 21.5 | 4.9 | 1.6 | -2.0 | · | ·
O=C(N/N=C/c1ccccc1)c1cccc2ccccc12 | -6.6 | 36.5 | -13.8 | 20.1 | -1.3 | 5.2 | · | ·
C=CCOC(=O)c1[nH]c2c(c1C)C(=O)CC(c1ccco1)C2 (centres undefined) | -15.5 | 7.4 | 63.3* | 21.9 | -9.4 | -19.3 | 55.5* | 86.2*
CCOC(=O)Nc1ccc(S(=O)(=O)Nc2cc(C)on2)cc1 | -6.3 | -17.3 | 2.7 | -13.6 | -2.5 | -25.0 | · | ·
CCN1CCN(Cc2c(O)ccc3c2O/C(=C\C=C\c2ccccc2)C3=O)CC1 | 4.8 | 7.2 | 95.8* | -4.1 | ? | 7.6 | 59.3* | 37.3*
COc1cc(/C=C/C(=O)c2cccc([N+](=O)[O-])c2)cc(OC)c1OC | 0.0 | 8.9 | 52.2* | 36.7 | 19.7 | -0.8 | 22.4 | ·
c1ccc(CNCC2COc3ccccc3O2)cc1 (centres undefined) | 1.1 | -5.0 | 13.4 | 20.0 | -2.9 | -4.3 | · | ·
Cc1ccc(C(=O)NNC2=Nc3cccc4cccc2c34)cc1 | 37.8 | 14.2 | 43.2 | -1.5 | 23.8 | 14.8 | · | ·
Cc1ccc2nc(/N=C(\N)NC(=O)NC3CCCCC3)nc(C)c2c1 | -0.7 | 63.2 | 65.0* | 31.8 | 0.6 | 44.4 | 46.4* | 56.5*
Cc1cc2cc(CNC(=O)c3ccco3)ccc2n1C | -2.7 | 5.4 | -10.1 | 7.7 | 3.6 | 10.6 | · | ·
Cc1ccc(NC(=O)COC(=O)/C=C/c2c(C)nn(-c3ccc(F)cc3)c2Cl)cc1F | 9.2 | 6.7 | 52.0* | 2.8 | -17.3 | 18.0 | 3.5 | ·
CC(=O)Nc1ccc(NC(=O)COc2c(C)cc(Br)cc2C)cc1 | -7.7 | 8.1 | 20.6 | 17.9 | -43.3 | -5.8 | · | ·
COC(=O)c1[nH]c2c(c1C)C(=O)CC(c1ccccc1)C2 (centres undefined) | 38.8 | 55.9 | 69.7* | 1.4 | -11.6 | 24.1 | 55.3* | 89.5*
O=C(NCCO)/C(=C/c1ccco1)NC(=O)c1ccco1 | · | -5.7 | 1.0 | 1.2 | -5.0 | -2.1 | · | ·
Cc1cc(-c2ccccc2)nc(N2CCN(c3ccccn3)CC2)n1 | 20.1 | 0.7 | 59.1* | 22.9 | -1.1 | 4.9 | 23.8 | ·
COc1cccc(/C=N/Nc2nc3ccccc3[nH]2)c1O | 94.0* | 67.5 | 61.1* | 13.8 | 66.6 | 47.6 | 40.2* | 60.6*
Cc1cc(C)cc(S(=O)(=O)c2cn(C)c3cc(N4CCN(C)CC4)c(F)cc3c2=O)c1 | -4.8 | 1.2 | 96.4* | -4.8 | -12.4 | -2.4 | 11.8 | ·
CCCn1c2ccccc2c2nnc(SC(CC)C(=O)Nc3sc4c(c3C#N)CCCC4)nc21 (centres undefined) | 17.5 | 12.4 | 53.9* | -5.8 | -7.3 | 9.9 | 23.1 | ·
Cc1cc(=O)[nH]c2c(C)cc(S(=O)(=O)N3CCOCC3)cc12 | -2.2 | -12.6 | 11.2 | -8.0 | 29.3 | -0.3 | · | ·
SMILES | Beta cell apopt | CSC inhib | Mdm2 MdmX PPI | NLRP3 yeast inh | Calb FLC | T cruzi inh | Mdm2 MdmX conf | Full FLuc ctr
CCC(C)[C@H]1CN=C(N)N1CCc1cc(C(F)(F)F)cc(C(F)(F)F)c1 (some centres undefined) | 5.2 | 13.9 | 60.1* | 8.3 | -10.5 | 15.6 | 28.6 | ·
Cc1ccccc1COc1cccc(/C=N/NC(=O)c2nnn(-c3nonc3N)c2C)c1 | 10.3 | -0.9 | 50.7* | 3.2 | -7.7 | -7.5 | 39.5 | 86.7*
COc1ccc2cc(C(N)=O)/c(=N\NC(=O)c3ccccc3)oc2c1 | 4.3 | 1.7 | 44.8 | 21.6 | 4.5 | -8.2 | · | ·
N=c1c2c(-c3ccccc3)c(-c3ccccc3)n(Cc3ccco3)c2ncn1CCN1CCOCC1 | 3.1 | -3.6 | 54.5* | -11.6 | -1.7 | 67.1* | 32.5 | ·
O=C(/C=C/c1cc([N+](=O)[O-])ccc1OC(F)F)Nc1cccc([N+](=O)[O-])c1 | · | · | 74.6* | -11.5 | -6.2 | 44.6 | 22.9 | ·
N/C(Cn1cncn1)=N\OC(=O)c1ccc(Cl)cc1 | -1.3 | -4.0 | 51.0* | 3.4 | 31.4 | -14.9 | -6.0 | ·
CC(C)C[C@H](NC(=O)c1nc[nH]c1C(=O)NCCNC(=O)OC(C)(C)C)C(=O)CNCCNC(=O)c1[nH]cnc1C(=O)N[C@@H](C)C(=O)OC(C)(C)C | -4.2 | · | 17.9 | 23.8 | · | · | · | ·
Cc1ccc(S(=O)(=O)Nc2ccc3cn[nH]c3c2)c(C)c1 | 1.0 | · | 36.9 | 4.5 | · | · | · | ·
O=C(O)c1cc(-c2cccs2)nn1-c1cccc(Cl)c1 | -0.6 | -9.2 | -5.6 | 12.2 | 11.5 | -8.6 | · | ·
COc1cccc(C(=O)Nc2ccc(C)cc2)c1 | -3.0 | 4.1 | -101.8 | 23.6 | -6.3 | 7.0 | · | ·
CC(C)(C)OC(=O)NCc1ccc(NC(=O)c2nc[nH]c2C(=O)NCCN(CCNC(=O)c2[nH]cnc2C(=O)Nc2ccc(CNC(=O)OC(C)(C)C)cc2)CCNC(=O)c2[nH]cnc2C(=O)Nc2ccc(CNC(=O)OC(C)(C)C)cc2)cc1 | -2.3 | -5.0 | -3.8 | 12.9 | · | · | · | ·
Cc1ccc2c(c1)NC(=O)[C@@]1(C)[C@@H](c3ccccc3)[C@H]3COc4ccccc4[C@@H]3N1C2=O | -0.1 | 17.2 | -2.5 | 15.3 | · | · | · | ·
COc1ccc(S(=O)(=O)NC(C)C(=O)NC2CC2)cc1C (centres undefined) | -2.2 | 3.9 | 13.1 | 5.3 | -0.4 | 6.2 | · | ·
O=C(Nc1cnn(C23CC4CC(CC(C4)C2)C3)c1)c1cnn2c(C(F)(F)F)cc(-c3ccco3)nc12 | 20.3 | 43.0 | 58.1* | 24.6 | -10.3 | -6.4 | 16.6 | ·
C/C(=N\NC(=O)c1ccccc1O)c1ccc(NC(=O)c2ccccc2)cc1 | 1.6 | -13.0 | 0.5 | 28.7 | -7.4 | · | · | ·
COc1ccc(C2=Nn3c(nnc3-c3ccccc3)SC2)cc1OC | -5.8 | 15.7 | 33.5 | 3.4 | 1.1 | -12.7 | · | ·
CC(C)c1ccc(C(=O)NNC(=O)C2C3CCC(C3)C2C(=O)O)cc1 (centres undefined) | -8.1 | 0.4 | -68.3 | 7.9 | 11.7 | -0.9 | · | ·
